According to ChEMBL document CHEMBL4368872, “Synthesis and anticonvulsant activity of phenoxyacetyl derivatives of amines, including aminoalkanols and amino acids” (Medchemcomm, 2018):
Active and inactive are the calls of the source. No cut-off for these calls is given here.

Assays:
Mus musculus [1] = assay: Anticonvulsant activity in CF-1 mouse model of maximal electroshock-induced seizure assessed as suppression of tonic hind limb extension at 100 mg/kg, ip measured at 1 hr post dose; assay type: functional, organism-based
Procedure, shortened: (§1)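 Mice dosed i.p. and given maximal electroshock at 50 mA. Read-out is protection, reported as number protected / number tested at 0.25, 0.5, 1 and 4 h after dosing.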

Mus musculus [2] = assay: Anticonvulsant activity in CF-1 mouse model of maximal electroshock-induced seizure assessed as suppression of tonic hind limb extension at 30 mg/kg, ip measured at 4 hrs post dose; assay type: functional, organism-based; procedure, shortened: as §1
[3] = Neurotoxicity in CF-1 mouse at 100 mg/kg, ip measured after 0.25 hrs by rotarod test; assay type: toxicity, organism-based; settings: in vivo
Procedure, shortened: (§2)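 Mice dosed i.p. were placed on a 1 in. knurled rod turning at 6 rpm. Toxicity was scored as failure to keep balance for at least 1 min, i.e. falling off three or more times. Results are reported as animals showing toxicity / animals tested at each time point.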

[4] = Neurotoxicity in CF-1 mouse at 100 mg/kg, ip measured after 0.5 hrs by rotarod test; assay type: toxicity, organism-based; settings: in vivo; procedure, shortened: as §2
Mus musculus [5] = assay: Anticonvulsant activity in CF-1 mouse model of subcutaneous pentylenetetrazole-induced seizure assessed as reduction in convulsions at 30 mg/kg, ip measured at 0.5 hrs post dose; assay type: functional, organism-based
Procedure, shortened: (§3)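 Mice dosed i.p., then given pentylenetetrazole 85 mg/kg in 0.9% NaCl s.c. into the posterior midline of the neck. Seizures watched for at least 30 min. Scored as protected / tested at 0.5 and 4 h.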

Mus musculus [6] = assay: Anticonvulsant activity in CF-1 mouse model of maximal electroshock-induced seizure assessed as suppression of tonic hind limb extension at 30 mg/kg, ip measured at 0.5 hrs post dose; assay type: functional, organism-based; procedure, shortened: as §1
Mus musculus [7] = assay: Anticonvulsant activity in CF-1 mouse model of subcutaneous pentylenetetrazole-induced seizure assessed as reduction in convulsions at 300 mg/kg, ip measured at 0.5 hrs post dose; assay type: functional, organism-based; procedure, shortened: as §3
[8] = Neurotoxicity in CF-1 mouse at 100 mg/kg, ip measured after 4 hrs by rotarod test; assay type: toxicity, organism-based; settings: in vivo; procedure, shortened: as §2
Mus musculus [9] = assay: Anticonvulsant activity in CF-1 mouse model of maximal electroshock-induced seizure assessed as suppression of tonic hind limb extension at 100 mg/kg, ip measured at 4 hrs post dose; assay type: functional, organism-based; procedure, shortened: as §1
[10] = Neurotoxicity in CF-1 mouse at 30 mg/kg, ip measured after 4 hrs by rotarod test; assay type: toxicity, organism-based; settings: in vivo; procedure, shortened: as §2
Mus musculus [11] = assay: Anticonvulsant activity in CF-1 mouse model of maximal electroshock-induced seizure assessed as suppression of tonic hind limb extension at 300 mg/kg, ip measured at 4 hrs post dose; assay type: functional, organism-based; procedure, shortened: as §1
Mus musculus [12] = assay: Anticonvulsant activity in CF-1 mouse model of subcutaneous pentylenetetrazole-induced seizure assessed as reduction in convulsions at 30 mg/kg, ip measured at 4 hrs post dose; assay type: functional, organism-based; procedure, shortened: as §3
[13] = Neurotoxicity in CF-1 mouse at 100 mg/kg, ip measured after 1 hr by rotarod test; assay type: toxicity, organism-based; settings: in vivo; procedure, shortened: as §2
[14] = Neurotoxicity in CF-1 mouse at 300 mg/kg, ip measured after 4 hrs by rotarod test; assay type: toxicity, organism-based; settings: in vivo; procedure, shortened: as §2
Mus musculus [15] = assay: Anticonvulsant activity in CF-1 mouse model of subcutaneous pentylenetetrazole-induced seizure assessed as reduction in convulsions at 100 mg/kg, ip measured at 0.5 hrs post dose; assay type: functional, organism-based; procedure, shortened: as §3
Mus musculus [16] = assay: Anticonvulsant activity in CF-1 mouse model of subcutaneous pentylenetetrazole-induced seizure assessed as reduction in convulsions at 300 mg/kg, ip measured at 4 hrs post dose; assay type: functional, organism-based; procedure, shortened: as §3
Mus musculus [17] = assay: Anticonvulsant activity in CF-1 mouse model of subcutaneous pentylenetetrazole-induced seizure assessed as reduction in convulsions at 100 mg/kg, ip measured at 4 hrs post dose; assay type: functional, organism-based; procedure, shortened: as §3
Mus musculus [18] = assay: Anticonvulsant activity in CF-1 mouse model of maximal electroshock-induced seizure assessed as suppression of tonic hind limb extension at 300 mg/kg, ip measured at 0.5 hrs post dose; assay type: functional, organism-based; procedure, shortened: as §1
Mus musculus [19] = assay: Anticonvulsant activity in CF-1 mouse model of maximal electroshock-induced seizure assessed as suppression of tonic hind limb extension at 100 mg/kg, ip measured at 0.5 hrs post dose; assay type: functional, organism-based; procedure, shortened: as §1
Mus musculus [20] = assay: Anticonvulsant activity in CF-1 mouse model of maximal electroshock-induced seizure assessed as suppression of tonic hind limb extension at 100 mg/kg, ip measured at 0.25 hrs post dose; assay type: functional, organism-based; procedure, shortened: as §1
[21] = Neurotoxicity in CF-1 mouse at 30 mg/kg, ip measured after 0.5 hrs by rotarod test; assay type: toxicity, organism-based; settings: in vivo; procedure, shortened: as §2
[22] = Neurotoxicity in CF-1 mouse at 300 mg/kg, ip measured after 0.5 hrs by rotarod test; assay type: toxicity, organism-based; settings: in vivo; procedure, shortened: as §2

Structure (SMILES)	Activity (Mus musculus [1])	Activity (Mus musculus [2])	Activity [3]	Activity [4]	Activity (Mus musculus [5])	Activity (Mus musculus [6])	Activity (Mus musculus [7])	Activity [8]	Activity (Mus musculus [9])	Activity [10]	Activity (Mus musculus [11])	Activity (Mus musculus [12])	Activity [14]	Activity (Mus musculus [15])	Activity (Mus musculus [16])	Activity (Mus musculus [17])	Activity (Mus musculus [18])	Activity (Mus musculus [19])	Activity (Mus musculus [20])	Activity [21]	also measured
CCC(NC(=O)COc1c(C)cc(C)cc1C)C(N)=O (stereo not drawn)	inactive	inactive	Non-Toxic	Non-Toxic	inactive	inactive	inactive	Non-Toxic	inactive	Non-Toxic	inactive	inactive	Non-Toxic	inactive	inactive	inactive	Active	inactive	inactive	Non-Toxic	Activity [13]: Non-Toxic
Cc1cccc(C)c1OCC(=O)NC(C)C(=O)O (stereo not drawn)		inactive		Non-Toxic	inactive	inactive	inactive	Non-Toxic	inactive	Non-Toxic	inactive	inactive	Non-Toxic	inactive	inactive	inactive	inactive	inactive		Non-Toxic	Activity [22]: Non-Toxic
Cc1cc(C)c(OCC(=O)NCC(O)c2ccccc2)c(C)c1 (stereo not drawn)		inactive		Non-Toxic	inactive	inactive	inactive	Non-Toxic	inactive	Non-Toxic	inactive	inactive	Non-Toxic	inactive	inactive	inactive	inactive	inactive		Non-Toxic	Activity [22]: Toxic
Cc1cccc(C)c1OCC(=O)N[C@@H](C)CO		inactive			inactive	inactive	inactive		inactive	Non-Toxic	Active	inactive		inactive	inactive	inactive	Active	inactive			
CCC(CO)NC(=O)COc1c(C)cc(C)cc1C (stereo not drawn)	inactive	inactive	Non-Toxic		inactive	inactive	inactive	Non-Toxic	inactive	Non-Toxic	inactive	inactive	Non-Toxic	inactive	inactive	inactive	Active	inactive	inactive	Non-Toxic	Activity [13]: Non-Toxic
Cc1cccc(C)c1OCC(=O)N[C@@H](C)C(=O)O		inactive		Non-Toxic	inactive	inactive	inactive	Non-Toxic	inactive	Non-Toxic	inactive	inactive	Non-Toxic	inactive	inactive	inactive	inactive	inactive		Non-Toxic	Activity [22]: Non-Toxic
Cc1cccc(C)c1OCC(=O)N[C@H](C)C(N)=O	inactive	inactive	Non-Toxic		inactive	inactive	inactive	Non-Toxic	inactive	Non-Toxic	inactive		Non-Toxic	inactive	inactive	inactive	Active	inactive	inactive	Non-Toxic	
Cc1cccc(C)c1OCC(=O)NCCc1ccccc1		inactive		Non-Toxic	inactive	inactive	inactive	Non-Toxic	inactive	Non-Toxic	inactive	inactive	Non-Toxic	inactive	inactive	inactive	inactive	inactive		Non-Toxic	
